MrgX1 agonist: agonists of human MrgX1 receptor, primary screen, HEK293 cells, Fluo-4 calcium flux; Fluo-4 calcium fluorescence, agonist mode; stronger effect = higher value; B-score at 10 µM; 310,000 tested, 0.44% active; AID 588627, 2011;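 active = calcium response B-score plate-corrected fluorescence ratio at least 3 library SD, with starting fluorescence B-score inside 5 SD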
Target sequence (Q96LB2 whole entry, looked up): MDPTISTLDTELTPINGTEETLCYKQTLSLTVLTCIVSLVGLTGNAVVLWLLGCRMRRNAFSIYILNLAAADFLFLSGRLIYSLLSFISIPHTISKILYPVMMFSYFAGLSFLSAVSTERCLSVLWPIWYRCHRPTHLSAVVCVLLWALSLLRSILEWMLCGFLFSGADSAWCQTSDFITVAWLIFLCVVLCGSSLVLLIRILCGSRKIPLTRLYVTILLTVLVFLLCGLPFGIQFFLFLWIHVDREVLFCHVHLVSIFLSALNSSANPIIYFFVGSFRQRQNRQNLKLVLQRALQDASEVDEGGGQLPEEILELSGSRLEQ
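Test system: Stable human MrgX1 HEK293 cell line | Schedule: Overnight plating before 1 h dye loading | Read-out basis: Baseline-normalised fluorescence change ratio, B-scored | Detection: Kinetic calcium dye fluorescence, Fluo-4 NW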
MrgX1 antag: antagonists of human MrgX1 receptor, primary screen, HEK293 cells, Fluo-4 calcium flux. Mas-related G-protein coupled receptor member X1 (Homo sapiens), Q96LB2. BAM8-22 antagonism; stronger effect = lower value. B-score at 10 µM. 310,000 tested, 1.3% active;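 active = calcium-response B-score plate-corrected more than 3 library SD below zero, starting fluorescence within 5 deviations, no agonist response on first addition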;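 also: peak minus trough fluorescence over baseline after final BAM8-22 challenge near maximal dose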
RGS4 block: RGS4 inhibitors, primary screen, cell-based, HEK293 M3R inducible RGS4, calcium flux; 310,000 tested, 0.45% active; Fluo-4 calcium flux; stronger effect = higher value; triggered by carbachol at its EC20; Regulator of G-protein signaling 4 (Homo sapiens), P49798; B-score at 10 µM;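 active = B-score, a plate-corrected calcium signal, over three deviations above library mean, with baseline fluorescence within five deviations of library mean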;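 also: RGS4 expression induced by doxycycline in cells with stable M3 receptor; B-score is computed from the integrated fluorescence ratio over baseline after carbachol; higher B-score means a larger calcium signal and so more RGS4 inhibition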
Target sequence (P49798 whole entry, looked up): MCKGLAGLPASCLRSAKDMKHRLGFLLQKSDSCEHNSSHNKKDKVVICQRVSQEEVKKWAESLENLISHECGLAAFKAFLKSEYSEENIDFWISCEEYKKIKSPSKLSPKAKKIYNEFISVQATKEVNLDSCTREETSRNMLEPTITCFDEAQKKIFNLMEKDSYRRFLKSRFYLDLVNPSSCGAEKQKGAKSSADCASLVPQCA
RGS4 act: RGS4 potentiators or activators, primary screen, cell-based, HEK293 M3R inducible RGS4, calcium flux | carbachol calcium flux Fluo4; stronger effect = lower value | B-score at 10 µM | 310,000 tested, 0.92% active | AID 463111, 2010;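 active = B-score of the integrated calcium signal more than 4 SD below the library mean, with starting fluorescence not abnormally high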;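 also: negative B-score means reduced calcium response which marks RGS4 activation or potentiation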
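test system = M3R-expressing HEK293 line, RGS4 induced by doxycycline | probe or stimulus = carbachol at ECmax as muscarinic agonist stimulus | timing = dye loading 30 min 37 °C, buffer rest 30 min RT | signal = calcium dye Fluo4 fluorescence | evaluation = B score from integrated fluorescence ratio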
MrgX1 allo act: positive allosteric modulators of MrgX1, primary screen, HEK293 cells, Fluo-4 calcium flux; B-score at 10 µM; FDSS; stronger effect = higher value; 310,000 tested, 0.63% active;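 active = plate-corrected calcium response at least 3 library SD above typical, normal starting fluorescence, not activating the receptor alone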;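 also: compound read alongside a low EC10 to EC30 dose of BAM8-22 agonist; peak minus trough fluorescence over baseline measured at the second addition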
MrgX1 antag conf: MrgX1 receptor antagonists, duplicate retest, confirmation, HEK293 cells, Fluo-4 calcium flux. remaining BAM8-22 calcium response % of control (stronger effect = lower value), % at 10 µM. AID 602420, 2012. shares compounds with MrgX1 antag. BAM8-22 calcium flux; stronger effect = lower value. 2,300 tested, 19% active;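 active = remaining agonist calcium response no higher than 100% minus 3 SD of agonist-only control wells, with starting fluorescence near control levels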;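 also: agonist BAM8-22 given at a near maximal EC90 to ECmax level; peak minus minimum fluorescence divided by baseline after agonist addition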
HEK293 Ca flux: nonspecific calcium signal in parental HEK293, confirmation, counter-screen for MrgX1 antagonist project, parental HEK293 cells, Fluo-4 calcium flux; 4,000 tested, 2% active; shares compounds with MrgX1 antag; Fluo-4 calcium fluorescence, FDSS; fluorescence ratio F(max-min)/F0 at 10 µM;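 active = duplicate-averaged calcium fluorescence ratio at least three times the standard deviation of buffer wells, a nonspecific response in parental cells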
HEK293 Ca counter: calcium response in parental HEK293 cells, primary screen, counter-screen for MrgX1 allosteric activator project, cell-based, Fluo-4 calcium flux, duplicate | shares compounds with MrgX1 antag | Fluo-4 fluorescence ratio; stronger effect = higher value | fluorescence ratio F(max-min)/F0 at 10 µM | 4,000 tested, 0.4% active | AID 624114, 2012;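 active = calcium fluorescence ratio, averaged over duplicates, at least 3 SD of the buffer-well ratio, meaning a nonspecific response in receptor-free cells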;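 also: untransfected parental HEK293 lacking MrgX1 used as counterscreen for MrgX1 allosteric activators; fluorescence change taken during the second addition on a kinetic imager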
HEK293 Ca cntr2: calcium response in parental HEK293 cells, primary screen, counter-screen for MrgX1 agonist project, cell-based, Fluo-4 calcium flux, duplicate, agonist mode. 4,000 tested, 8.7% active. Fluo-4 calcium fluorescence (FDSS); stronger effect = higher value. fluorescence ratio F(max-min)/F0 at 10 µM. shares compounds with MrgX1 antag;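 active = calcium fluorescence ratio at least three times the spread of buffer wells, meaning a non-specific response in parental cells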
Each line names hits and unclear results; the compound was inactive in the other large screens (follow-up assays come after a bar, where shown). In the library only some 3.5% were active in any assay of this set; here they are far more common.

O=S(=O)(NC1c2cccc3cccc(c23)C1Sc1ncccn1)c1ccc(Cl)cc1 (stereo not given)	MrgX1 antag -4.72 | MrgX1 antag conf inactive | HEK293 Ca flux inactive | HEK293 Ca counter inactive | HEK293 Ca cntr2 inactive
c1ccc(CCNc2ncnc3nc[nH]c23)cc1	none
Cn1cc(Br)c(C(=O)NC2CCCCCC2)n1	none
COc1cccc(NC(=O)C(OC(=O)c2cnc(C)cn2)c2ccccc2)c1 (stereo not given)	MrgX1 antag -6.22 | MrgX1 antag conf inactive | HEK293 Ca flux inactive | HEK293 Ca counter inactive | HEK293 Ca cntr2 inactive
CCOC(=O)c1nnn2c1nc(Nc1cccc(C(F)(F)F)c1)c1ccccc12	none
CS(=O)(=O)N(CC(=O)NC1CC2CCC1C2)c1ccc(Oc2ccccc2)cc1 (stereo not given)	none
COc1ccccc1CNS(=O)(=O)c1cc2c3c(c1)CCN3C(=O)CC2	none
Cc1cccc(N(CC(=O)NC2CCCC2)C(=O)CCC(=O)Nc2ccccn2)c1	none
Cc1nc2c(N=Nc3ccccc3F)c(N)nn2c(N)c1C#N	none
CC(=O)Nc1cc(-c2ccc(F)cc2)[nH]n1	none
FC(F)C(F)(F)c1cc(-c2ccc(Cl)cc2)n[nH]1	MrgX1 antag -6.7 | MrgX1 antag conf inactive | HEK293 Ca flux inactive | HEK293 Ca counter inactive | HEK293 Ca cntr2 inactive
NS(=O)(=O)c1ccc(CCNC(=O)/C=C/c2cccc([N+](=O)[O-])c2)cc1	none
CC(C)(Oc1ccc(Cl)cc1)C(=O)NNC(=O)c1ccc(Br)o1	none
CCn1ccnc1CNC(=O)CC1C(=O)NCCN1CC(c1ccccc1)c1ccccc1 (stereo not given)	none
Cc1c(CC(=O)NCCCO)c(=O)oc2cc3c(cc12)CCC(C)(C)O3	none
O=C(O)c1ccc(-c2nc(-c3ccc(Cl)cc3Cl)cs2)cc1	none
O=C(O)c1ccc2c(c1)SC1=NS(=O)(=O)CCN12	MrgX1 antag -14.3 | MrgX1 antag conf inactive | HEK293 Ca flux inactive | HEK293 Ca counter inactive | HEK293 Ca cntr2 inactive
CC(OC(=O)c1ccncc1)C(=O)NC1CCCC1 (stereo not given)	MrgX1 antag -10 | MrgX1 antag conf inactive | HEK293 Ca flux inactive | HEK293 Ca counter inactive | HEK293 Ca cntr2 inactive
Cc1ccc(NC(=O)[C@@H]2CCC(=O)N2C2OC(=O)c3ccccc32)cc1Cl (stereo not given in full)	none
O=C(O)[C@H](Cc1ccccc1)N1C(=O)c2c(Cl)c(Cl)c(Cl)c(Cl)c2C1=O	MrgX1 antag -8.6 | MrgX1 antag conf inactive | HEK293 Ca flux inactive | HEK293 Ca counter inactive | HEK293 Ca cntr2 inactive
COc1cccc([C@@H]2Oc3ccc(OC)cc3C(=O)[C@H]2OC(=O)NCc2ccc3c(c2)OCO3)c1	none
COc1cccc(NC(=O)c2nc(S(C)(=O)=O)ncc2Cl)c1	MrgX1 antag -5.5 | MrgX1 antag conf inactive | HEK293 Ca flux inactive | HEK293 Ca counter inactive | HEK293 Ca cntr2 inactive
Cc1ccccc1NC(=S)NCc1ccc2c(c1)cc(C)n2C	MrgX1 antag -5.34 | MrgX1 antag conf inactive | HEK293 Ca flux inactive | HEK293 Ca counter inactive | HEK293 Ca cntr2 inactive
COc1ccc(NC(=O)c2ccc(NC(=O)c3cccs3)cc2)cc1	none
COC(=O)c1c[nH]c(=O)c2ccccc12	MrgX1 antag -5.73 | MrgX1 antag conf inactive | HEK293 Ca flux inactive | HEK293 Ca counter inactive | HEK293 Ca cntr2 inactive
COC(=O)c1cccc(NC(=O)c2ccc3c(c2)C(=O)N(C(C)(C)C)C3=O)c1	MrgX1 antag -4.7 | MrgX1 antag conf inactive | HEK293 Ca flux inactive | HEK293 Ca counter inactive | HEK293 Ca cntr2 inactive
O=C(COc1ccccc1)N1CCc2ccccc21	none
Cc1[nH]c2ccc(C(=O)OC(C)C(=O)NC3(C#N)CCCCC3)cc2c1C (stereo not given)	MrgX1 antag -6 | MrgX1 antag conf inactive | HEK293 Ca flux inactive | HEK293 Ca counter inactive | HEK293 Ca cntr2 inactive
COc1ccc(-c2cc(C(F)(F)F)n3ncc(C(=O)N4CCCCC4c4cccnc4)c3n2)cc1 (stereo not given)	MrgX1 antag -5.8 | MrgX1 antag conf inactive | HEK293 Ca flux inactive | HEK293 Ca counter inactive | HEK293 Ca cntr2 inactive
CCOC(=O)c1cc2c(=O)n3ccccc3nc2n(Cc2ccco2)c1=NC(=O)c1cccnc1	MrgX1 antag -15 | MrgX1 antag conf inactive | HEK293 Ca flux inactive | HEK293 Ca counter inactive | HEK293 Ca cntr2 inactive
Cc1csc2c(=O)sc(NC(=O)c3cccs3)nc12	none
CC1CCCCC1NC(=O)CN1CCN(Cc2ccccc2Cl)C1=O (stereo not given)	MrgX1 antag -10 | MrgX1 antag conf 84% | HEK293 Ca flux inactive | HEK293 Ca counter inactive | HEK293 Ca cntr2 inactive
COC(=O)c1sc(S(=O)(=O)N2CCC(C(N)=O)CC2)c(C(=O)OC)c1C	none
CCOC(=O)c1cnc(SC)nc1Oc1cccc(NC(=O)c2ccc(Cl)cc2)c1	none
CCN(CC)S(=O)(=O)c1cccc(C(=O)Nc2ccc3c(c2)OCO3)c1	none
N#CC1(NC(=O)CN2CCN(S(=O)(=O)c3ccccc3F)CC2)CCCC1	MrgX1 antag -4.92 | MrgX1 antag conf inactive | HEK293 Ca flux inactive | HEK293 Ca counter inactive | HEK293 Ca cntr2 inactive
Cc1coc2c1c(C)cc1oc(=O)c(CC(=O)NCCCN3CCCC3=O)c(C)c12	none
CC1=C(C(=O)Nc2ccccc2)C(c2ccco2)C(C#N)=C(SCc2ccccc2)N1 (stereo not given)	none
CCOC(=O)c1ccccc1NC(=O)COC(=O)C1CCN(S(=O)(=O)c2ccccc2C(=O)OC)CC1	MrgX1 antag -11 | MrgX1 antag conf inactive | HEK293 Ca flux inactive | HEK293 Ca counter inactive | HEK293 Ca cntr2 inactive
Cc1nc2c(sc3nc(N4CCOCC4)c4c(c32)CC(C)(C)OC4)c(-c2ccc(Cl)cc2)c1C(=O)O	none
CC1=C(C(=O)Nc2ccccc2)C(c2ccco2)C(C#N)=C(SCC(=O)OC(C)C)N1 (stereo not given)	MrgX1 antag -11 | MrgX1 antag conf inactive | HEK293 Ca flux inactive | HEK293 Ca counter inactive | HEK293 Ca cntr2 inactive
CN(CC(=O)Nc1c(Cl)cccc1Cl)C(=O)C1CSC2(C)CCC(=O)N12 (stereo not given)	MrgX1 antag -6.8 | MrgX1 antag conf inactive | HEK293 Ca flux inactive | HEK293 Ca counter inactive | HEK293 Ca cntr2 inactive
COc1ccccc1C(CNC(=O)CCNC(=O)c1ccccc1Cl)N1CCCC1 (stereo not given)	none
O=C(Nc1cc(S(=O)(=O)N2CCOCC2)ccc1N1CCOCC1)c1cnccn1	MrgX1 antag -4.82 | MrgX1 antag conf inactive | HEK293 Ca flux inactive | HEK293 Ca counter inactive | HEK293 Ca cntr2 inactive

Bioassay records deposited in PubChem BioAssay by Johns Hopkins Ion Channel Center.
